These results are taken from ChEMBL document CHEMBL1157151, “Design and synthesis of N-(3,5-difluoro-4-hydroxyphenyl)benzenesulfonamides as aldose reductase inhibitors” (Bioorg Med Chem, 2008).

The IC50 is the concentration that gives 50% inhibition.

A short description of test [1]: Antioxidant activity assessed as inhibition of DOPC liposomes. The class given is functional. An outline of the steps:
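Unilamellar DOPC liposomes (final 0.8 mM) in 20 mM phosphate buffer pH 7.4 incubated with test compound (10–300 µM) and AAPH initiator (final 10 mM), 50 °C, 80 min. Lipid hydroperoxides extracted with CHCl₃/MeOH (2:1) containing BHT, measured by thiocyanate method at 500 nm against cumene hydroperoxide calibration. IC50 by least-squares fit of linear part of semilog % inhibition plot; triplicate.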

Test [2] can be described thus: DPPH radical scavenging activity. It counts as functional. An outline of the steps:
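Compound in ethanol mixed with ethanolic DPPH; final 0.2–0.0125 mM compound, 0.2 mM DPPH. Absorbance loss at 517 nm followed. IC50 from nine concentrations at 270 min steady state; EC50 = IC50/[DPPH]. Initial rate from linear absorbance decrease over first 30 s at equimolar 0.2 mM. Triplicate.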
(The DPPH test is a chemical assay of radical scavenging.)

Test [3] addresses Aldo-keto reductase family 1 member B1 (Rattus norvegicus, UniProt P07943). The test is described as follows: Inhibition of aldose reductase in rat lenses. An outline of the steps:
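Activity read spectrophotometrically as NADPH oxidation. Five concentrations; IC50 by least-squares fit of linear portion of log(dose)–response curve; triplicate.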

Test [4] has as its system Jejunum. The test is described as follows: Ratio of permeability from serosal to mucosal over mucosal to serosal side of the Wistar rat jejunum.
For test [5], the system named is Jejunum. Kind of test: Apparent permeability from mucosal to serosal side in Wistar rat jejunum. It counts as functional, tissue-based. An outline of the steps: (§1)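 Jejunum from starved male Wistar rats (250–320 g), 1 cm² exposed, in side-by-side diffusion chambers; 25 min preincubation. Donor: 0.479 mM compound, 10 µM fluorescein paracellular marker, glucose or mannitol in Ringer buffer, applied mucosal (M–S) or serosal (S–M). Acceptor sampled every 25 min to 175 min. Viability checked by PD, Isc, TEER. HPLC-UV 220 nm, fluorescein by fluorescence. Papp calculated.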

Test [6] has as its system Jejunum. The test is described as follows: Apparent permeability from serosal to mucosal side in Wistar rat jejunum. It counts as functional, tissue-based. Summed up:
as §1

Consider `Cc1c(C)c2c(c(C)c1O)CCC(C)(C(=O)O)O2` (centres undefined) [TROLOX], for which the IC50 worked out at 93.5 µM in test [1] and 37 µM in test [2].

Turning to `Nc1ccc(S(=O)(=O)Nc2cc(F)c(O)c(F)c2)cc1`, the IC50 in test [3] stood at 14.1 µM.

For the molecule `O=S(=O)(Nc1cc(F)c(O)c(F)c1)c1ccccc1`, the IC50 in test [1] was 95.9 µM; in test [2] it was 49 µM; in test [3], 32.9 µM. Also, in test [4], the Ratio was 0.46. Further, the permeability in test [5] worked out at 6.34 ×10⁻⁶ cm/s; in test [6] it was 2.91 ×10⁻⁶ cm/s.

`CC(/C=C1\SC(=S)N(CC(=O)O)C1=O)=C\c1ccccc1`: the Ratio in test [4] was 2.5. In addition, the values for the permeability in test [5] and in test [6] were 4.34 ×10⁻⁶ cm/s and 10.9 ×10⁻⁶ cm/s, respectively.

In test [3], `COc1ccc(S(=O)(=O)Nc2cc(F)c(O)c(F)c2)cc1` registered an IC50 of 15.5 µM.

With `O=[N+]([O-])c1ccc(S(=O)(=O)Nc2cc(F)c(O)c(F)c2)cc1`, the IC50 in test [3] amounted to 44.4 µM.
